# Screening data from PubChem.
# M1 ag: activates human CHRM1 receptor | P11229 | CHO-K1 hM1, Fluo-8 calcium fluorescence, agonist mode; 0% DMSO, 100% acetylcholine EC100 | activation, % at 3 µM | 360,000 tested, 0.33% active;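 active = activation above the run's mean compound activation plus 3 SD, cut at about 16% in these data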;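 also: peak over basal fluorescence ratio within a 140 s kinetic read after compound addition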
# M1 PAM: human CHRM1 positive allosteric modulation | P11229 | 360,000 tested, 0.088% active | CHO-K1 hM1, Fluo-8 calcium fluorescence, ACh EC20; 0% = ACh EC20, 100% = maximal ACh | activation, % at 3 µM; in the data active = activation above about 19%, passing the limit was not always enough
# TAAR1 antagonist: antagonists of human TAAR1 | Q96RJ0 | CHO RD-HGA16 TAAR1, Fluo-8 calcium fluorescence, antagonist | inhibition, % at 3 µM | 360,000 tested, 1.5% active | AID 624466;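 active = inhibition above a per-plate cutoff, the mean inhibition of test compounds on that plate plus 3 SD, cut at about 49% in these data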;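 also: 0% = DMSO plus EC80 beta-PEA response and 100% = DMSO alone without agonist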
# Target sequence (Q96RJ0 whole entry, looked up): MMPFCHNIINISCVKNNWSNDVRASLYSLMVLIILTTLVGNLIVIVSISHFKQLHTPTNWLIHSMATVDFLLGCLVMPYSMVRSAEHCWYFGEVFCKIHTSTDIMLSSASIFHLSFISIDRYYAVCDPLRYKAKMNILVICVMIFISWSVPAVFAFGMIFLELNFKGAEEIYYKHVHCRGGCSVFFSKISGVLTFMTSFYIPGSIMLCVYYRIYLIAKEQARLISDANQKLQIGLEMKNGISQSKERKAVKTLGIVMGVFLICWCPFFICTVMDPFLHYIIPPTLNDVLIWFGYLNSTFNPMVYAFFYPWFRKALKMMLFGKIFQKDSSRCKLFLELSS
#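 Test system – hTAAR1-expressing CHO RD-HGA16 cells, Gα16-coupled · Also added – β-PEA at EC80 concentration, post-compound challenge · Compound – 3 µM, single point · Incubation – dye loading 75 min at 37 °C, then 30 min room temperature · Measured by – Fluo-8 intracellular calcium dye fluorescence, real-time kinetic reads · Benchmarks – vehicle and agonist controls · Replicates – singlicate, one well per test compound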
# CHRM1 antagonist: antagonists of human M1 muscarinic receptor; CHO-K1 hM1, Fluo-8 calcium fluorescence, ACh EC80 antagonist; inhibition, % at 3 µM; 360,000 tested, 1.3% active; AID 588852;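 active = percent inhibition above its own plate's cutoff, namely the mean of that plate's compound wells plus 3 SD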;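 also: peak over basal fluorescence ratio during 140 s after agonist addition; 0% = ACh EC80 plus DMSO and 100% = DMSO alone without agonist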
# TAAR1 ag: human TAAR1 agonism | Q96RJ0 | CHO RD-HGA16 TAAR1, Fluo-8 calcium fluorescence; vehicle wells 0%, saturating PEA agonist 100% | activation, % at 3 µM | 360,000 tested, 0.99% active | AID 624467;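 active = activation above the mean activation of all test compounds in the run plus 3 SD, cut at about 38% in these data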
#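 Assay system: CHO-derived RD-HGA16 cells with stable Gα16 and human TAAR1; timing: 17-24 h seeding, 75 min 37 °C dye, 30 min RT; read-out: % activation from peak over basal fluorescence ratio, DMSO-to-PEA scaled; measured by: kinetic Fluo-8 calcium fluorescence; benchmarks: low control DMSO, high control PEA (EC100); doses: 3 µM single concentration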
# TAAR1 nonsel count: nonselective antagonist in TAAR1 antagonist counter-screen. shares compounds with TAAR1 antagonist. inhibition, % at 3 µM. 2,400 tested, 77% active. counterscreen cell line, calcium fluorescence, antagonist mode. AID 651780; in the data active = inhibition above about 22%;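 also: CHO-Ga16 host cells stimulated with ATP at an EC80 level; 0% = agonist EC80 plus vehicle and 100% = vehicle without agonist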
# TAAR1 antag conf: human TAAR1 antagonism, confirmed. shares compounds with TAAR1 antagonist. TAAR1-expressing cells, fluorescence antagonist read-out. inhibition, % at 3 µM. 2,400 tested, 40% active. AID 651785; in the data active = inhibition above about 49%;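 also: CHO-Ga16 host cells challenged with agonist PEA near its EC80; 0% = agonist at EC80 plus vehicle and 100% = vehicle with no agonist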
# Ga16 ag counter: counter-screen for TAAR1 antagonists: nonselective Ga16 agonists | shares compounds with TAAR1 antagonist | Ga16-expressing cells, calcium fluorescence, agonist counterscreen | activation, % at 3 µM | 2,400 tested, 18% active | AID 651953; in the data active = activation above about 12%;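 also: 0% = vehicle wells and 100% = saturating stimulus response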
# TAAR1 ag counter: TAAR1 agonism, antagonist counter-screen; shares compounds with TAAR1 antagonist; hTAAR1 cell line, fluorescence activation, agonist mode; activation, % at 3 µM; 2,400 tested, 2% active; AID 651955; in the data active = activation above about 37%;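 also: CHO cells stably expressing TAAR1 with calcium dye readout; 0% = DMSO vehicle and 100% = full agonist response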
# * marks the source's active call; other numbers are inactive results; . = no result given. A selection: hits, their analogues and other compounds. The true share with any hit is near 3.4%.
SMILES,M1 ag,M1 PAM,TAAR1 antagonist,CHRM1 antagonist,TAAR1 ag,TAAR1 nonsel count,TAAR1 antag conf,Ga16 ag counter,TAAR1 ag counter
CN(Cc1nccs1)C(=O)C1CCC(=O)N(CCCc2ccccc2)C1 (stereo unspecified),-1,10,-1,-13,1,.,.,.,.
COc1ccc(N2CCN(C(=O)c3cc(-c4cc(OC)ccc4OC)nc4ccccc34)CC2)cc1,0,-6,60*,24,10,27*,49*,11,15
Cc1ccccc1C(=O)N1CCN(c2ccc(NC(=O)c3ccco3)cc2Cl)CC1,0,-8,52*,17,20,23*,37,9,7
CCC(C)Sc1cccc(-c2nc3ccccn3c2NCc2ccccc2)c1 (stereo unspecified),-6,-17,84*,25,13,42*,70*,11,14
COc1ccc(NC(=O)c2cccc(N3C(=O)C4C5C=CC(C5)C4C3=O)c2)cc1Cl (stereo unspecified),0,-2,41,-5,14,.,.,.,.
O=C(Nc1cccc(-c2csc(Nc3ccccc3)n2)c1)c1cc([N+](=O)[O-])cc(C(F)(F)F)c1,-3,0,55*,-7,1,15,29,2,2
N#Cc1nc(Nc2cccc(Cl)c2)c2ncn(C3CCCC3)c2n1,0,-1,75*,-1,19,22*,32,2,2
CCOC(=O)C1=C(COC(=O)/C=C/c2cccc(OC)c2OC)NC(=O)NC1C (stereo unspecified),1,-4,73*,17,19,25*,52*,12*,20
CCCCNc1c(CC(C)C)nc2nc(C)cc(C)n12,.,.,-4,.,-1,.,.,.,.
CCN(CC)CCCNC(=O)C1CCC(CNS(=O)(=O)c2c(C)cc(C)cc2C)CC1 (stereo unspecified),-9,-11,-4,6,-1,.,.,.,.
CC(C)(C)c1ccccc1NC(=O)Nc1nc(C(N)Cc2ccc(F)cc2)cs1 (stereo unspecified),3,11,28,-3,28,.,.,.,.
COc1ccc(NC(=O)c2cc(-c3ccc(F)cc3OC)n[nH]2)c(OC)c1,0,-15,66*,16,10,32*,48,6,4
CC(=O)c1ccc(NC(=O)c2ccc(S(=O)(=O)c3ccccc3)cc2)cc1,-4,-9,69*,19,21,39*,61*,12*,16
C=C(C)[C@@H]1C2=CC(C(=O)OC)=C(C[C@H](C(=C)C)[C@H]3O[C@H]3C3=C[C@H]1OC3=O)O2,3,10,1,-4,7,.,.,.,.
CCOC(=O)c1c(C)[nH]c(C)c1C(=O)COC(=O)/C=C/c1ccc(OC(F)F)cc1,-7,-5,52*,3,6,34*,40,7,2
CCOC(=O)C1=C(COC(=O)/C=C/c2ccccc2Cl)NC(=O)NC1C (stereo unspecified),0,-4,40,9,7,.,.,.,.
C=CCN1C[C@@H](COCc2ccccc2)OCCS1(=O)=O,.,.,-14,.,1,.,.,.,.
Cc1ccc(-n2c(C)cc(/C=N/NC(N)=S)c2C)cc1,-6,6,90*,-9,2,16,91*,8,18
C=CCn1c(=S)[nH]c2cc(C(=O)Nc3ccc(OC)c(OC)c3)ccc2c1=O,-1,-1,62*,1,19,33*,45,12*,18
CC(=O)N/C(=C/c1ccc2c(c1)OCO2)C(=O)N1CCOCC1,-1,-2,8,8,0,.,.,.,.
COCc1ccc(C(=O)Nc2cccc(S(=O)(=O)N(C)c3ccccc3)c2)cc1,2,-11,53*,2,10,32*,38,8,5
CC(CNC(=O)CN1C(=O)NC2(CCCCC2)C1=O)c1ccccc1 (stereo unspecified),-3,4,14,-4,0,.,.,.,.
COc1ccc(CCNC2=C(Cl)C(=O)N(CCc3ccc(OC)c(OC)c3)C2=O)cc1OC,3,-13,74*,3,17,44*,60*,11,8
CCCCN(C=O)c1c(CC)nc2c(OCC(=O)N3CCOCC3)cccn12,-6,-1,-21,-7,2,.,.,.,.
Cc1ccc2c(c1)N(CC(=O)Nc1c(C)cccc1C)C(=O)c1cccnc1O2,-2,15,-23,-21,3,.,.,.,.
SMILES,M1 ag,M1 PAM,TAAR1 antagonist,CHRM1 antagonist,TAAR1 ag,TAAR1 nonsel count,TAAR1 antag conf,Ga16 ag counter,TAAR1 ag counter
CN1C[C@@H]2C(c3ccccc3)C3(c4ccc(C#N)cc4)CC2(C3)[C@H]1c1ccccc1 (stereo partly specified),-10,-4,6,0,5,.,.,.,.
O=C(C(=O)N1CCC(CNS(=O)(=O)c2ccc(F)cc2)CC1)c1cc2ccccc2o1,.,.,10,.,2,.,.,.,.
Nc1nc2cc3c(cc2cc1C(=O)NCCc1c[nH]c2ccccc12)OCO3,.,.,52*,.,9,45*,46,13*,8
C[C@@H]1ON(C)[C@H]2C[C@H]3c4[nH]c5c(-c6cccc(Cl)c6)cccc5c4CCN3C(=O)[C@@H]12,.,.,6,.,3,.,.,.,.
COc1ccc(N2C(=O)c3n[nH]c(C)c3C2c2ccc(F)cc2)cc1 (stereo unspecified),.,.,-29,.,2,.,.,.,.
COCCOC(=O)c1c(C)oc2ccc(OC(=O)c3c(OC)cccc3OC)cc12,0,2,51*,1,10,32*,43,6,5
CC1=C(C(=O)N(C)C)CC(CC(=O)NCC2CCCCC2)C(=O)N1Cc1ccc(F)cc1 (stereo unspecified),-8,6,-1,3,0,.,.,.,.
CCOc1ccccc1N1CCN(C(=O)c2cc(-c3cc(OC)ccc3OC)nc3ccccc23)CC1,-1,-10,73*,33*,4,21,43,6,4
CC(C(=O)Nc1ccc2c(c1)OCO2)c1ccc([N+](=O)[O-])cc1 (stereo unspecified),16,-6,15,8,37,.,.,.,.
CCCCNc1c(-c2ccc(OC)c(Sc3ccc(OC)cc3)c2)nc2cnccn12,0,-3,75*,7,11,23*,57*,4,8
